Reference: ChEMBL document CHEMBL1149323, “Synthesis and evaluation of dihydropyrroloquinolines that selectively antagonize P-glycoprotein” (J Med Chem, 2004)

Legend:
[1] = Reversal index is the ratio of IC50 in the absence of modulator to that of presence of modulator when combined with vinblastine (nM) in T24 cell line; type: functional, T-24
Summary of the method: (§1)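 Cells treated in triplicate for 48 h with graded cytotoxic drug, with or without modulator. Survival quantified by sulforhodamine B absorbance at 570 nm. IC50 of the cytotoxic drug derived with and without modulator; reversal index = IC50 without modulator / IC50 with modulator.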

[2] = Reversal index is the ratio of IC50 in the absence of modulator to that of presence of modulator when combined with vinblastine (nM) in MCF-7/VP cell line; type: functional; summary of the method: as §1
[3] = Reversal index is the ratio of IC50 in the absence of modulator to that of presence of modulator when combined with vincristine (nM) in P388/ADR cell line; type: functional; summary of the method: as §1
[4] = Maximum concentration in plasma was determined after intraperitoneal administration of 100 mg/kg in mice; type: ADME, organism-based; design: dose 100 mg/kg, route intraperitoneal; conditions: mouse, ip
Summary of the method: (§2)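 Female Swiss-Webster mice, 6–8 weeks old, given 100 mg/kg PGP-4008·HCl intraperitoneally. Blood taken by intracardiac puncture under anesthesia at 1–240 min, three animals per time point. Samples precipitated with ice-cold acetonitrile with 2-naphthol internal standard, then HPLC read at 254 nm against a standard curve. Two-compartment model fit.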

[5] = Reversal index is the ratio of IC50 in the absence of modulator to that of presence of modulator when combined with 5-fluorouracil (uM) in P388/ADR cell line; type: functional; summary of the method: as §1
[6] = Reversal index is the ratio of IC50 in the absence of modulator to that of presence of modulator when combined with cisplatin (uM) in NCI/ADR cell line; type: functional; summary of the method: as §1
Mus musculus [7] = assay: In vivo tumor growth inhibition in mice when administered subcutaneously at a day 5; type: functional; conditions: in the assay text read “intraperitoneally” for “subcutaneously”
Summary of the method: (§3)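 Balb/c female mice, 6–8 weeks old, with 10^6 JC murine mammary adenocarcinoma cells injected subcutaneously in the right hind quarter. Treatment began once tumors were palpable (day 1), five mice per group. Dosing on days 1, 5 and 9: 100 mg/kg i.p. PGP-4008·HCl with or without 5 mg/kg doxorubicin. Caliper volumes calculated as (L×W²)/2 through day 15; unpaired t-test with Welch correction.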

[8] = Reversal index is the ratio of IC50 in the absence of modulator to that of presence of modulator when combined with doxorubicin (uM) in P388/ADR cell line
[9] = Reversal index is the ratio of IC50 in the absence of modulator to that of presence of modulator when combined with vinblastine (nM) in NCI/ADR cell line; type: functional; summary of the method: as §1
[10] = Reversal index is the ratio of IC50 in the absence of modulator to that of presence of modulator when combined with vincristine (nM) in T24 cell line; type: functional, T-24; summary of the method: as §1
[11] = Reversal index is the ratio of IC50 in the absence of modulator to that of presence of modulator when combined with vincristine (nM) in MCF-7 cell line; type: functional, MCF7; summary of the method: as §1
[12] = Compound was evaluated for broad range of antagonistic activity against multi drug resistance-related protein (MRP) value expressed as IC20; type: functional; design: unit not given here
[13] = Reversal index is the ratio of IC50 in the absence of modulator to that of presence of modulator when combined with taxol (nM) in P388/ADR cell line
Mus musculus [14] = assay: Volume of distribution after intraperitoneal administration of 100 mg/kg in mice; type: ADME, organism-based; design: dose 100 mg/kg, route intraperitoneal; conditions: in vivo, ip; summary of the method: as §2
[15] = Reversal index is the ratio of IC50 in the absence of modulator to that of presence of modulator when combined with taxol (nM) in MCF-7 cell line; type: functional, MCF7; summary of the method: as §1
[16] = Reversal index is the ratio of IC50 in the absence of modulator to that of presence of modulator when combined with cisplatin (uM) in T24 cell line; type: functional, T-24; summary of the method: as §1
[17] = Reversal index is the ratio of IC50 in the absence of modulator to that of presence of modulator when combined with taxol (nM) in T24 cell line; type: functional, T-24; summary of the method: as §1
[18] = Reversal index is the ratio of IC50 in the absence of modulator to that of presence of modulator when combined with vincristine (nM) in NCI/ADR cell line; type: functional; summary of the method: as §1
Mus musculus [19] = assay: In vivo tumor growth inhibition in mice when administered […] at a day 9; type: functional; summary of the method: as §3
[20] = Reversal index is the ratio of IC50 in the absence of modulator to that of presence of modulator when combined with 5-Fluorouracil (uM) in T24 cell line; type: functional, T-24; summary of the method: as §1
Mus musculus [21] = assay: Volume of the first compartment after intraperitoneal administration of 100 mg/kg in mice; conditions: in vivo, ip
Mus musculus [22] = assay: In vivo tumor growth inhibition in mice when […] at a day 15; type: functional; summary of the method: as §3
Mus musculus [23] = assay: In vivo tumor growth inhibition in mice when administered […] at a day 12; type: functional; summary of the method: as §3
[24] = Reversal index is the ratio of IC50 in the absence of modulator to that of presence of modulator when combined with 5-fluorouracil (uM) in NCI/ADR cell line; type: functional; summary of the method: as §1
[25] = Reversal index is the ratio of IC50 in the absence of modulator to that of presence of modulator when combined with cisplatin (uM) in P388/ADR cell line; type: functional; summary of the method: as §1
Mus musculus [26] = assay: In vivo tumor growth inhibition in mice when […] at a day 1; type: functional; summary of the method: as §3
[27] = Reversal index is the ratio of IC50 in the absence of modulator to that of presence of modulator when combined with vinblastine (nM) in MCF-7 cell line; type: functional, MCF7; summary of the method: as §1
Mus musculus [28] = assay: AUMC after intraperitoneal administration of 100 mg/kg in mice; type: ADME, organism-based; design: dose 100 mg/kg, route intraperitoneal; conditions: in vivo, ip; summary of the method: as §2
Mus musculus [29] = assay: The second majority of the volume of distribution after intraperitoneal administration of 100 mg/kg in mice; type: ADME, organism-based; design: dose 100 mg/kg, route intraperitoneal; conditions: in vivo, ip; summary of the method: as §2
[30] = molecular target: T1, ATP-dependent translocase ABCB1 (Homo sapiens, UniProt P08183); assay: Compound was evaluated for broad range of antagonistic activity against P-glycoprotein (Pgp) value expressed as IC20; type: functional
MCF-7 (Homo sapiens) = assay: Toxicity against MCF-7 cells
[31] = Reversal index is the ratio of IC50 in the absence of modulator to that of presence of modulator when combined with vincristine (nM) in MCF-7/VP cell line; type: functional; summary of the method: as §1
[32] = Reversal index is the ratio of IC50 in the absence of modulator to that of presence of modulator when combined with cisplatin (uM) in MCF-7/VP cell line; type: functional; summary of the method: as §1
[33] = Reversal index is the ratio of IC50 in the absence of modulator to that of presence of modulator when combined with taxol (nM) in NCI/ADR cell line; type: functional; summary of the method: as §1
[34] = Reversal index is the ratio of IC50 in the absence of modulator to that of presence of modulator when combined with taxol (nM) in MCF-7/VP cell line; type: functional; summary of the method: as §1
[35] = Reversal index is the ratio of IC50 in the absence of modulator to that of presence of modulator when combined with vinblastine (nM) in P388/ADR cell line; type: functional; summary of the method: as §1
[36] = Plasma clearance rate after intraperitoneal administration of 100 mg/kg in mice; type: ADME, organism-based; design: dose 100 mg/kg, route intraperitoneal; conditions: mouse, ip, read-out: Clp (converted); summary of the method: as §2
[37] = Reversal index is the ratio of IC50 in the absence of modulator to that of presence of modulator when combined with 5-Fluorouracil (uM) in MCF-7 cell line; type: functional, MCF7; summary of the method: as §1
[38] = Reversal index is the ratio of IC50 in the absence of modulator to that of presence of modulator when combined with 5-fluorouracil (uM) in MCF-7/VP cell line; type: functional; summary of the method: as §1
[39] = Reversal index is the ratio of IC50 in the absence of modulator to that of presence of modulator when combined with cisplatin (uM) in MCF-7 cell line; type: functional, MCF7; summary of the method: as §1
[40] = Ratio of the Pgp to that of MRP1 was determined; type: functional
[41] = molecular target: Multidrug resistance-associated protein 1 (Homo sapiens, UniProt P33527); assay: MRP1 antagonism was determined percentage of MCF-7/VP cells surviving in the absence of vincristine/percentage of MCF-7/VP cells surviving in the presence of vincristine; type: functional
Summary of the method: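 MCF-7/VP cells in RPMI 1640 with 10% FBS. Modulator at 10 μg/mL tested with or without 1 nM vincristine for 48 h, in triplicate. Sulforhodamine B read-out at 570 nm. Score = % survival without vincristine / % survival with vincristine; a score above 1.0 indicates chemosensitization.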

[42] = molecular target: T1, ATP-dependent translocase ABCB1; assay: Pgp antagonism was determined percentage of NCI/ADR cells surviving in the absence of vinblastine/percentage of NCI/ADR cells surviving in the presence of vinblastine; type: functional, cell-based
Summary of the method: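 Modulator at 10 μg/mL tested with or without 50 nM vinblastine for 48 h, in triplicate. Survival read by sulforhodamine B at 570 nm against ethanol (1%) controls. Score = % survival without vinblastine / % survival with vinblastine.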

MCF7 = assay: Toxicity was determined against of MCF-7 cells at a dose of 10 ug/mL; type: cell-based; conditions: human
Summary of the method: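 Drug-sensitive MCF-7 cells exposed to 10 μg/mL compound for 48 h, in triplicate, with 1% ethanol solvent controls. Percentage of cells killed = percentage decrease in sulforhodamine B binding (570 nm) relative to control cultures.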

T1 sequence (P08183 whole entry): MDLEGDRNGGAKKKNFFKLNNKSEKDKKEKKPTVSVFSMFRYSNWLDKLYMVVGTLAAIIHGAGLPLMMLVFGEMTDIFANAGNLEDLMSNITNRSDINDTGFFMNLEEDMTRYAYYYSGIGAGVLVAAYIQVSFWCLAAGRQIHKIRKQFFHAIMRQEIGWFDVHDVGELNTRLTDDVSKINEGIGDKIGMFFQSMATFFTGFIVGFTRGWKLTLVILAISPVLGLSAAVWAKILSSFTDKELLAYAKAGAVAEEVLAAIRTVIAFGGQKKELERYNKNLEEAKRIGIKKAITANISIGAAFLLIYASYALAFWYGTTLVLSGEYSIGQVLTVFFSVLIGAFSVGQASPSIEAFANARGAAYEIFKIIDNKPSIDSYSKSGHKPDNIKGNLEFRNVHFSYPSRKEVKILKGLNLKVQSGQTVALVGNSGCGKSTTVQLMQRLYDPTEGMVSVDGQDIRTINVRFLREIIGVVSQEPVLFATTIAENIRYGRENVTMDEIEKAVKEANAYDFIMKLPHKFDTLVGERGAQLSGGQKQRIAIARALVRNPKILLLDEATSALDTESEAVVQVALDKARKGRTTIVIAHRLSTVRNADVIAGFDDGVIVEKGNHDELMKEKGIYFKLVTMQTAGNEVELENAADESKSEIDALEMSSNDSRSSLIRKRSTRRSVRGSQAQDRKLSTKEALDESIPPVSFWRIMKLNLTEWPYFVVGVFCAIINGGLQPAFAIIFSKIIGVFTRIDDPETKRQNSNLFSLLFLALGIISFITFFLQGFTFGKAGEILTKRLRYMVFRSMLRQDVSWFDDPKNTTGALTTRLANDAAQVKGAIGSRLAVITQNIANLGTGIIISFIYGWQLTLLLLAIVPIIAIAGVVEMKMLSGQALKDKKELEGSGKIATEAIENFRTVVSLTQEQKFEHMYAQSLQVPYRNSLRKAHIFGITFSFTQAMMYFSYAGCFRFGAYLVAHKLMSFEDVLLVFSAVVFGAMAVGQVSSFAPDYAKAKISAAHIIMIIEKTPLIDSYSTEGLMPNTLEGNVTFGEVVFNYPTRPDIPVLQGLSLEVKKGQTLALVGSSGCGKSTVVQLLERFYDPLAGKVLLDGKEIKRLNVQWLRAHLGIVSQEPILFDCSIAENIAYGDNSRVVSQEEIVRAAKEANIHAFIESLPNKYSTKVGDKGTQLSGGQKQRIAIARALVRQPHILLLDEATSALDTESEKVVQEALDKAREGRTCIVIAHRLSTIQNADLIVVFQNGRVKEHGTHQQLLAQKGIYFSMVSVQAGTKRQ
Multidrug resistance-associated protein 1, sequence (P33527 whole entry): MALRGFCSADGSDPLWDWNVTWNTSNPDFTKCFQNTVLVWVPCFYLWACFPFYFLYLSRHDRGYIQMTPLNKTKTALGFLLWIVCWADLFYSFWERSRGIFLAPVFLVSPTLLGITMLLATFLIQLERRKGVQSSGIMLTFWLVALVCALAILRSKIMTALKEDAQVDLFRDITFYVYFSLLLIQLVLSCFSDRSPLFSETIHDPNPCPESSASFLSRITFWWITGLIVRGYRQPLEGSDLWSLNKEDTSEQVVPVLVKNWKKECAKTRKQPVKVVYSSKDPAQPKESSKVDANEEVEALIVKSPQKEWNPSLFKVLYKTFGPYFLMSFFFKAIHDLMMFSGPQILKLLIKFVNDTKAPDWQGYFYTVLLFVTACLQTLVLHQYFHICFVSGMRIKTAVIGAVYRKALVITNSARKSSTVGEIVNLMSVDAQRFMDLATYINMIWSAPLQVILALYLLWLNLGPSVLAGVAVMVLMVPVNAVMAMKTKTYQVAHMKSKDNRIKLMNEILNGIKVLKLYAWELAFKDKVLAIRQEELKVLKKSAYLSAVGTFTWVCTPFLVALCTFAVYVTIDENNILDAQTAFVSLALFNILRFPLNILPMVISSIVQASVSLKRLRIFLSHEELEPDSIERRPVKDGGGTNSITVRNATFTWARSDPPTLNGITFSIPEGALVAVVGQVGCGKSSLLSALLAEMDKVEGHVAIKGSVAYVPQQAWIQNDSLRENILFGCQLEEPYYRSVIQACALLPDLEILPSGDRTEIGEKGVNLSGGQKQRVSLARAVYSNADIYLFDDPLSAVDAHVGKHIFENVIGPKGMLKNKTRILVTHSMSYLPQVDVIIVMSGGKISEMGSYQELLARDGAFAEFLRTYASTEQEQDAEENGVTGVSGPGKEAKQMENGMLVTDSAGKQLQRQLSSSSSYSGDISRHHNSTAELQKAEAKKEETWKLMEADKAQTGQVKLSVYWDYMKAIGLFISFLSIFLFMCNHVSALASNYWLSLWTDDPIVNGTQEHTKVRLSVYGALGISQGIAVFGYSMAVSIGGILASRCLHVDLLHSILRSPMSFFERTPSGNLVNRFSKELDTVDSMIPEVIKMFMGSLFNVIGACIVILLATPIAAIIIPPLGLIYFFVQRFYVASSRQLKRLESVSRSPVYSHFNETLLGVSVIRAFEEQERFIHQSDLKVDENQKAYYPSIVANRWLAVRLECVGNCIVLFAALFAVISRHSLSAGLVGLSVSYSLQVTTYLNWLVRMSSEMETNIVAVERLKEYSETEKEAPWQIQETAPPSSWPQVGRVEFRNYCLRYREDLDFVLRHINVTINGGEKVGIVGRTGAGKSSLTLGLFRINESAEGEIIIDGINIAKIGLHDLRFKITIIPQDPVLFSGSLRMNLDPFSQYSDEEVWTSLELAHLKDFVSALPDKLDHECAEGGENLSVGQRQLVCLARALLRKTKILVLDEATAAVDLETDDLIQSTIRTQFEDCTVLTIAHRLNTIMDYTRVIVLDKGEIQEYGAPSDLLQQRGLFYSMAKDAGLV

| Structure (SMILES) | RI [1] | RI [2] | RI [3] | RI [5] | RI [6] | Tumor volume (Mus musculus [7]) | RI [8] | RI [9] | RI [10] | RI [11] | Activity [12] | RI [15] | RI [16] | RI [17] | RI [18] | Tumor volume (Mus musculus [19]) | RI [20] | Tumor volume (Mus musculus [22]) | Tumor volume (Mus musculus [23]) | Tumor volume (Mus musculus [26]) | also measured |
| --- | --- | --- | --- | --- | --- | --- | --- | --- | --- | --- | --- | --- | --- | --- | --- | --- | --- | --- | --- | --- | --- |
| O=C(Cc1ccccc1)Nc1c2c(nc3ccccc13)N(Cc1ccccc1)CC2 | 3.8 | 1.3 | 30 | 0.7 | 1.2 | 470 mm**3 | 200 | 35 | 1.5 | 0.9 | 0.7 | 0.9 | 1.1 | 1.2 | 18 | 1030 mm**3 | 2.6 | 2000 mm**3 | 1280 mm**3 | 380 mm**3 | Cmax [4]: 197 µg/mL; RI [13]: 202; Vdss (Mus musculus [14]): 43 mL; V1 (Mus musculus [21]): 2.3 mL; RI [24]: 1; RI [25]: 1.9; RI [27]: 1.8; AUMC (Mus musculus [28]): 9.4 µg·h²/mL; V2 (Mus musculus [29]): 40.5 mL; Activity [30]: 10.7; Toxicity (MCF-7 (Homo sapiens)): 13 µM; RI [31]: 1; RI [32]: 0.8; RI [33]: 70; RI [34]: 0.8; RI [35]: 63; CL/F [36]: 1.34 mL/min |
| COc1cccc2c1C(=O)c1c(O)c3c(c(O)c1C2=O)C[C@@](O)(C(=O)CO)C[C@@H]3O[C@H]1C[C@H](N)[C@H](O)[C@H](C)O1.O=C(Cc1ccccc1)Nc1c2c(nc3ccccc13)N(Cc1ccccc1)CC2 |  |  |  |  |  | 470 mm**3 |  |  |  |  |  |  |  |  |  | 520 mm**3 |  | 670 mm**3 | 560 mm**3 | 390 mm**3 |  |
| COc1ccc(CCN(C)CCCC(C#N)(c2ccc(OC)c(OC)c2)C(C)C)cc1OC (centres undefined) | 2.7 | 2.4 | 112 | 0.7 | 1.1 |  | 1000 | 173 | 3.7 | 4.6 |  | 1.1 | 1 | 1.6 | 50 |  | 1.6 |  |  |  | RI [37]: 0.9; RI [38]: 0.9; RI [39]: 1.1; RI [24]: 0.9; RI [25]: 2; RI [27]: 1.2; RI [31]: 15; RI [32]: 0.8; RI [33]: 106; RI [34]: 1.1; RI [35]: 61 |
| O=C(CN1CCCCC1)Nc1c2c(nc3ccccc13)N(Cc1ccccc1)CC2 |  |  |  |  |  |  |  |  |  |  | 1 |  |  |  |  |  |  |  |  |  | Ratio [40]: 16; Ratio [41]: 1.1; Ratio [42]: 18; Activity [30]: 9; Toxicity (MCF7): 0%; Toxicity (MCF-7 (Homo sapiens)): 14 µM |
| COc1cccc2c1C(=O)c1c(O)c3c(c(O)c1C2=O)C[C@@](O)(C(=O)CO)C[C@@H]3O[C@H]1C[C@H](N)[C@H](O)[C@H](C)O1 [DOXORUBICIN] |  |  |  |  |  | 520 mm**3 |  |  |  |  |  |  |  |  |  | 860 mm**3 |  | 1680 mm**3 | 1210 mm**3 | 430 mm**3 |  |
